Active and inactive are the calls of the source. The rule behind the calls is not given here. Where a SMILES comes first, the peptide text is derived from it.
How the values were obtained:
[1] = Stability in fetal bovine serum assessed as drug degradation measured for 4 hrs by RP-HPLC analysis; assay type: ADME, cell-free, Bos taurus; settings: cattle, read-out: Drug degradation
Summary of the method: (§1)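 Peptides incubated in serum for up to 12 h. Degradation is followed as the percentage of intact YSL remaining at time points including 4 and 12 h.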

4T1 [2] = experiment: Induction of apoptosis in mouse 4T1 cells at 0.8 mM incubated for 24 hrs by PI staining based inverted microscopic method; assay type: functional, cell-based
Summary of the method: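 Live–dead staining of 4T1 cells after 24 h exposure, with PI uptake imaged microscopically. A higher 0.8 mM dose was also tested.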

4T1 [3] = experiment: Inhibition of cell migration in mouse 4T1 cells assessed as migration frequency at 0.2 mM incubated for 24 hrs by crystal violet staining based transwell assay relative to control; assay type: functional; design: scale not given: the % may be the effect or the level left
Summary of the method: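 4T1 cells, Transwell migration with 24 h exposure to 0.2 mM. Migration rate comes from counting cells on the bottom of the porous membrane. Mean ± SD, n = 3.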

[4] = Toxicity in BALB/c mouse xenografted with mouse 4T1 cells assessed as induction of morphological lesions in liver at 10 mg/kg administered intratumorally and measured after 24 days by H and E staining based inverted optical microscopic method; assay type: organism-based; settings: in vivo, other, 576 h
4T1 [5] = experiment: Antiproliferative activity against mouse 4T1 cells at 0.1 mM incubated for 24 hrs by MTT assay; assay type: functional, cell-based
[6] = Toxicity in BALB/c mouse xenografted with mouse 4T1 cells assessed as change in body weight at 10 mg/kg administered intratumorally and measured after 24 days; assay type: organism-based; settings: in vivo, other, 576 h
Summary of the method: (§2)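 BALB/c mice bearing subcutaneous 4T1 tumours received 6 doses of 10 mg/kg, with equal YSL-monomer molar amounts across compounds and saline as control. Tumour volume growth curves and body weights were tracked. Mean ± SD, n = 5.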

4T1 [7] = experiment: Induction of cell cycle arrest in mouse 4T1 cells assessed as accumulation at G0/G1 phase at 0.4 mM incubated for 24 hrs by PI staining based flow cytometric analysis (reference value: 37.78%); assay type: functional
4T1 [8] = experiment: Inhibition of metastasis in mouse 4T1 cells assessed as disruption in F-actin arrangement at 0.2 mM incubated for 24 hrs by Hoechst 33342 staining based confocal laser scanning microscopic method; assay type: functional, cell-based
Summary of the method: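 After 24 h at 0.2 mM, 4T1 cells were stained for F-actin with Alexa Fluor 488 phalloidin and for nuclei with Hoechst 33342, then imaged by fluorescence for cytoskeletal arrangement and cell morphology.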

[9] = Toxicity in BALB/c mouse xenografted with mouse 4T1 cells assessed as change in blood urea nitrogen level at 10 mg/kg administered intratumorally and measured after 24 days; assay type: organism-based; settings: in vivo, other, 576 h
4T1 [10] = experiment: Inhibition of cell migration in mouse 4T1 cells assessed as wound closure rate at 0.2 mM measured up to 36 hrs by inverted optical microscopic method based wound healing assay (reference value: 82%); assay type: functional; design: scale not given: the % may be the effect or the level left
[11] = Toxicity in BALB/c mouse xenografted with mouse 4T1 cells assessed as induction of morphological lesions in spleen at 10 mg/kg administered intratumorally and measured after 24 days by H and E staining based inverted optical microscopic method; assay type: organism-based; settings: in vivo, other, 576 h
Erythrocyte = experiment: Hemolytic activity in BALB/c mouse RBC at 3.2 mM incubated for 2 hrs by UV-Vis spectrophotometric analysis; assay type: ADME, cell-based; settings: 3200 µM
Summary of the method: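 Hemolysis assay on red blood cells with dendrimers up to 3.2 mM. Result is expressed as hemolysis rate, with under 5% taken as acceptable.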

4T1 [12] = experiment: Induction of cell cycle arrest in mouse 4T1 cells assessed as accumulation at G2/M phase at 0.4 mM incubated for 24 hrs by PI staining based flow cytometric analysis (reference value: 19.82%); assay type: functional
4T1 [13] = experiment: Antitumour activity against mouse 4T1 cells xenografted in BALB/c mouse assessed as reduction in number of lung tumor metastatic nodules at 10 mg/kg administered intratumorally and measured after 24 days by H and E staining based inverted optical microscopic method; assay type: functional, organism-based
Summary of the method: (§3)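 After 6 doses of 10 mg/kg to 4T1 tumour-bearing BALB/c mice (saline control), lungs were photographed whole and examined histopathologically for the number and size of metastatic nodules.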

4T1 [14] = experiment: Induction of apoptosis in mouse 4T1 cells assessed as early apoptotic cells at 0.4 mM incubated for 24 hrs by Annexin V-FITC/PI based FACS analysis (reference value: 0.76%); assay type: functional
[15] = Toxicity in BALB/c mouse xenografted with mouse 4T1 cells assessed as change in serum creatinine level at 10 mg/kg administered intratumorally and measured after 24 days; assay type: organism-based; settings: in vivo, other, 576 h
4T1 [16] = experiment: Antitumour activity against mouse 4T1 cells xenografted in BALB/c mouse assessed as reduction in size of lung tumor metastatic nodules at 10 mg/kg administered intratumorally and measured after 24 days by H and E staining based inverted optical microscopic method; assay type: functional, organism-based; summary of the method: as §3
4T1 [17] = experiment: Induction of apoptosis in mouse 4T1 cells assessed as late apoptotic cells at 0.4 mM incubated for 24 hrs by Annexin V-FITC/PI based FACS analysis (reference value: 6.62%); assay type: functional
[18] = Toxicity in BALB/c mouse xenografted with mouse 4T1 cells assessed as induction of morphological lesions in kidney at 10 mg/kg administered intratumorally and measured after 24 days by H and E staining based inverted optical microscopic method; assay type: organism-based; settings: in vivo, other, 576 h
4T1 [19] = experiment: Induction of apoptosis in mouse 4T1 cells assessed as viable cells at 0.4 mM incubated for 24 hrs by Annexin V-FITC/PI based FACS analysis (reference value: 92.2%); assay type: functional; settings: 4T1, 24 h, read-out: Activity
[20] = Toxicity in BALB/c mouse xenografted with mouse 4T1 cells assessed as induction of morphological lesions in heart at 10 mg/kg administered intratumorally and measured after 24 days by H and E staining based inverted optical microscopic method; assay type: organism-based; settings: in vivo, other, 576 h
4T1 [21] = experiment: Antiproliferative activity against mouse 4T1 cells assessed as cell death at 0.2 mM incubated for 24 hrs by MTT assay relative to control; assay type: functional
Summary of the method: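 Mouse 4T1 breast cancer cells exposed for 24 h (doses include 0.1 and 0.2 mM), then read by MTT for viability or cell death. Mean ± SD, n = 6.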

[22] = Stability in fetal bovine serum assessed as drug degradation measured for 12 hrs by RP-HPLC analysis; assay type: ADME, cell-free, Bos taurus; settings: cattle, read-out: Drug degradation; summary of the method: as §1
4T1 [23] = experiment: Induction of apoptosis in mouse 4T1 cells assessed as necrotic cells at 0.4 mM incubated for 24 hrs by Annexin V-FITC/PI based FACS analysis (reference value: 0.47%); assay type: functional
4T1 [24] = experiment: Antitumour activity against mouse 4T1 cells xenografted in BALB/c mouse assessed as inhibition in tumor growth at 10 mg/kg administered intratumorally and measured every 3 days for 24 days; assay type: functional, organism-based; summary of the method: as §2
4T1 [25] = experiment: Induction of cell cycle arrest in mouse 4T1 cells assessed as accumulation at S phase at 0.4 mM incubated for 24 hrs by PI staining based flow cytometric analysis (Rvb =42.35%); assay type: functional
4T1 [26] = experiment: Antiinvasive activity in mouse 4T1 cells assessed as inhibition of cell invasion at 0.2 mM incubated for 24 hrs by crystal violet staining based matrigel invasion assay relative to control; assay type: functional; settings: 4T1, 24 h
Summary of the method: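 4T1 cells, Matrigel-coated Transwell invasion with 0.2 mM compound. Invasion rate comes from counting cells on the underside of the Matrigel-coated porous membrane, relative to untreated control. Mean ± SD, n = 3.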

4T1 [27] = experiment: Antitumour activity against mouse 4T1 cells xenografted in BALB/c mouse assessed as increase in damage of tumor tissue at 10 mg/kg administered intratumorally and measured after 24 days by H and E staining based inverted optical microscopic method; assay type: functional, organism-based
Summary of the method: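 Tumours from 4T1-bearing BALB/c mice given 6 doses of 10 mg/kg (saline control) were sectioned and stained with H&E, plus CD31, Ki-67 and TUNEL.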

COC(=O)[C@H](CC(C)C)NC(=O)[C@H](CO)NC(=O)[C@@H](N)Cc1ccc(O)cc1 (H-Tyr-Ser-Leu-OMe)
metabolised at 4 h [1]: 60% | Activity (4T1 [2]): Active | Activity (4T1 [3]): 82% | Activity [4]: Non-Toxic | Activity (4T1 [5]): inactive | Activity [6]: Non-Toxic | Activity (4T1 [7]): 37.41% | F-actin disruption (qualitative) (4T1 [8]): Active | Activity [9]: Non-Toxic | Activity (4T1 [10]): 80% | Activity [11]: Non-Toxic | Activity (Erythrocyte): Non-Toxic | Activity (4T1 [12]): 48.48% | Activity (4T1 [13]): Active | Activity (4T1 [14]): 0.88% | Activity [15]: Non-Toxic | Activity (4T1 [16]): Active | Activity (4T1 [17]): 10.3% | Activity [18]: Non-Toxic | viability at 400 µM (4T1 [19]): 87.6% | Activity [20]: Non-Toxic | Activity (4T1 [21]): 2% | metabolised at 12 h [22]: 100% | Activity (4T1 [23]): 1.23% | Activity (4T1 [24]): Active | Activity (4T1 [25]): 42.35% | inhibition at 200 µM (4T1 [26]): 92% | Activity (4T1 [27]): Active

Source: ChEMBL document CHEMBL4406918, “Inhibitory Effects of Multivalent Polypeptides on the Proliferation and Metastasis of Breast Cancer Cells” (ACS Med Chem Lett, 2019)
